Measurements from ChEMBL document CHEMBL1811752, “Synthesis and pharmacological characterization of bicyclic triple reuptake inhibitor 3-aryl octahydrocyclopenta[c]pyrrole analogues” (J Med Chem, 2011).
pIC50: −log10 of the molar value.

Key:
Cytochrome P450 2D6 = Cytochrome P450 2D6 (Homo sapiens, UniProt P10635); experiment: Inhibition of CYP2D6 in human liver microsomes by LC-MS/MS analysis; format: ADME, Microsome
In short: (§1)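 Human liver microsomes incubated with isoform-specific substrates and compound, typically 0.1–25 μM. Metabolite formation read by LC-MS/MS, […]. IC50 calculated from the decrease in metabolite formation relative to vehicle control.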

[1] = Half life in human liver microsomes at 3 uM by LC-MS/MS analysis; format: ADME, Microsome
In short: (§2)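 Human or mouse liver microsomes (0.5 mg/mL) incubated with 3 μM compound at 37 °C. Reaction started with NADPH and stopped with methanol containing internal standard. Loss of compound followed over 45 min by LC-MS/MS. Peak area ratio to internal standard plotted against time and the slope of the line taken.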

[2] = Half life in mouse liver microsomes at 3 uM by LC-MS/MS analysis; format: ADME, Microsome; in short: as §2
[3] = target: Sodium-dependent dopamine transporter (Homo sapiens, UniProt Q01959); experiment: Inhibition of dopamine reuptake at DAT expressed in CHO-K1 cells; format: cell-based
Sequence of Sodium-dependent dopamine transporter (Q01959 whole entry): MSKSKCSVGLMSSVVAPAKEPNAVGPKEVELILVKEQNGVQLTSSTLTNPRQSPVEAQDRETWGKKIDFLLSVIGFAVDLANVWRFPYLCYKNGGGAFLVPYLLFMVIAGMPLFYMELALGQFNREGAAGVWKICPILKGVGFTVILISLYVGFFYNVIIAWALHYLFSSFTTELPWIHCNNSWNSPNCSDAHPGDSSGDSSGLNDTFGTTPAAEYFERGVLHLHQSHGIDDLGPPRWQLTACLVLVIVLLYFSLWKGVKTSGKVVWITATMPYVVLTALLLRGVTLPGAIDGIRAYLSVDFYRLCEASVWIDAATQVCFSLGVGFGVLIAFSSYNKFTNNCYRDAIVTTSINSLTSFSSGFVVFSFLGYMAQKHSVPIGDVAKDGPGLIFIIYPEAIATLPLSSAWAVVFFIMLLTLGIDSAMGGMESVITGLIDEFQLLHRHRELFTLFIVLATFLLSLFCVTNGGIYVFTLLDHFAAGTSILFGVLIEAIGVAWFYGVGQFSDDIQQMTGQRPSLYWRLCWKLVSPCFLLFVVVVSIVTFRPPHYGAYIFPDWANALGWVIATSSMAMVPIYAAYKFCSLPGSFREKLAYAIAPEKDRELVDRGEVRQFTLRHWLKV

[4] = target: Sodium-dependent serotonin transporter (Homo sapiens, UniProt P31645); experiment: Inhibition of serotonin reuptake at SERT expressed in HEK293 cells; format: cell-based
Sequence of Sodium-dependent serotonin transporter (P31645 whole entry): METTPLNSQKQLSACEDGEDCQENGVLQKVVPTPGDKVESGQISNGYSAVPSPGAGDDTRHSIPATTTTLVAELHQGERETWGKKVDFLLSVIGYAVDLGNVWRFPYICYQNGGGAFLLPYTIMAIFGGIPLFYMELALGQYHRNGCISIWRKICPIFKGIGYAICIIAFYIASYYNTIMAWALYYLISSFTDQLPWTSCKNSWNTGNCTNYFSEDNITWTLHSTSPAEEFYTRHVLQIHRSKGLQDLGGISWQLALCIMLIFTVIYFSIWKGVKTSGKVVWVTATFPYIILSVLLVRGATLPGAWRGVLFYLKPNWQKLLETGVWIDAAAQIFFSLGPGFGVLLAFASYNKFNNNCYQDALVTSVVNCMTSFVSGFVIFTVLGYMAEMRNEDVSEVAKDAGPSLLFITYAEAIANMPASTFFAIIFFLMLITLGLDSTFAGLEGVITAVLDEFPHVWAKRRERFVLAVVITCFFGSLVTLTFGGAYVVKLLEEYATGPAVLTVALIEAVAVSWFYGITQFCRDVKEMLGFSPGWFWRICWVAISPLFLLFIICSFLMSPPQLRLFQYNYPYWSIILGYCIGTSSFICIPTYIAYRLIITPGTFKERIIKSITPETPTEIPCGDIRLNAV

[5] = target: Sodium-dependent noradrenaline transporter (Homo sapiens, UniProt P23975); experiment: Inhibition of norepinephrine reuptake at NET expressed in MDCK cells; format: cell-based
Sequence of Sodium-dependent noradrenaline transporter (P23975 whole entry): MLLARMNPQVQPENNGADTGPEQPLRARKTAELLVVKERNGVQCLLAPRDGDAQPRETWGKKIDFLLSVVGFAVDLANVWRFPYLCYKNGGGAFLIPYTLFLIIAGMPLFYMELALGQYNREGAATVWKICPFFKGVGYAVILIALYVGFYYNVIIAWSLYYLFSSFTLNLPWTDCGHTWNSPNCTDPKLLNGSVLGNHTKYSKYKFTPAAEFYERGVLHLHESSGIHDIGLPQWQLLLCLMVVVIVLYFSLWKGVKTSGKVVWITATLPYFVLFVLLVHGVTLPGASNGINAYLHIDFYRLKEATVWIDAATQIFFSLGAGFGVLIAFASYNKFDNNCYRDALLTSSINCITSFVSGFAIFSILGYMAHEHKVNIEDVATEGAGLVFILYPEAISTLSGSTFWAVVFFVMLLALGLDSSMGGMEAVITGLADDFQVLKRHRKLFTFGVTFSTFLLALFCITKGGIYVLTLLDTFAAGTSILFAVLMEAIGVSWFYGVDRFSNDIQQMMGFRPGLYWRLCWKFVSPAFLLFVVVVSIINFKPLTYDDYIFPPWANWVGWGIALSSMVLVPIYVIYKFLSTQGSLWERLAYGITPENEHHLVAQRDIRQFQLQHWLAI

Cytochrome P450 2C19 = Cytochrome P450 2C19 (Homo sapiens, UniProt P33261); experiment: Inhibition of CYP2C19 in human liver microsomes by LC-MS/MS analysis; format: ADME, Microsome; in short: as §1
Sequence of Cytochrome P450 2C19 (P33261 whole entry): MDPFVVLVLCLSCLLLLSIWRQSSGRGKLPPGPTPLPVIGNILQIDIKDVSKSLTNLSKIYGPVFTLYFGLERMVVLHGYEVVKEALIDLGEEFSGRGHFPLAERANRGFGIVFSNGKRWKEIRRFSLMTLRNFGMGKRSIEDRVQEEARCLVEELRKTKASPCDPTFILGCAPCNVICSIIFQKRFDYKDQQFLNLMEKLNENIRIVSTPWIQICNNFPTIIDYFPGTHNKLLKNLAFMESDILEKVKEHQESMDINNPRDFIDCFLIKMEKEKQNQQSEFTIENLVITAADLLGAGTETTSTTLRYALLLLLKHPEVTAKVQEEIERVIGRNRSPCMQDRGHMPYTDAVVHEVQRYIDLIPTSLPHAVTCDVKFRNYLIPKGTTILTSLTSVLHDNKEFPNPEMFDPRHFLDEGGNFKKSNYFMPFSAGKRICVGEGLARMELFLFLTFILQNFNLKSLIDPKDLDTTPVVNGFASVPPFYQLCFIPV

Cytochrome P450 2C9 = Cytochrome P450 2C9 (Homo sapiens, UniProt P11712); experiment: Inhibition of CYP2C9 in human liver microsomes by LC-MS/MS analysis; format: ADME, Microsome; in short: as §1
Sequence of Cytochrome P450 2C9 (P11712 whole entry): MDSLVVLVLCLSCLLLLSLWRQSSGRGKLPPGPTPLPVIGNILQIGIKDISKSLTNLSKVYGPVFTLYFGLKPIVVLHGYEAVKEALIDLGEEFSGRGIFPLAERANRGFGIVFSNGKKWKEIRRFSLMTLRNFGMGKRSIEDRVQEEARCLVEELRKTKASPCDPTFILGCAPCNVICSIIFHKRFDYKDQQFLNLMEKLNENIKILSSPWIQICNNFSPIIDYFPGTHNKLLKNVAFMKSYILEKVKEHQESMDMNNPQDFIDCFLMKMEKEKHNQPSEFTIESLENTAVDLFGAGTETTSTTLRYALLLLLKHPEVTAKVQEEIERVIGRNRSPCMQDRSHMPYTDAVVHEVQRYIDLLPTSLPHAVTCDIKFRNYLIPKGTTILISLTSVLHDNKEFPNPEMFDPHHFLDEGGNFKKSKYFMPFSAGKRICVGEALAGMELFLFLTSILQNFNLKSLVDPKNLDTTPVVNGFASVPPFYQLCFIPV

Cytochrome P450 3A4 = Cytochrome P450 3A4 (Homo sapiens, UniProt P08684); experiment: Inhibition of CYP3A4 in human liver microsomes by LC-MS/MS analysis; format: ADME, Microsome; in short: as §1
Sequence of Cytochrome P450 3A4 (P08684 whole entry): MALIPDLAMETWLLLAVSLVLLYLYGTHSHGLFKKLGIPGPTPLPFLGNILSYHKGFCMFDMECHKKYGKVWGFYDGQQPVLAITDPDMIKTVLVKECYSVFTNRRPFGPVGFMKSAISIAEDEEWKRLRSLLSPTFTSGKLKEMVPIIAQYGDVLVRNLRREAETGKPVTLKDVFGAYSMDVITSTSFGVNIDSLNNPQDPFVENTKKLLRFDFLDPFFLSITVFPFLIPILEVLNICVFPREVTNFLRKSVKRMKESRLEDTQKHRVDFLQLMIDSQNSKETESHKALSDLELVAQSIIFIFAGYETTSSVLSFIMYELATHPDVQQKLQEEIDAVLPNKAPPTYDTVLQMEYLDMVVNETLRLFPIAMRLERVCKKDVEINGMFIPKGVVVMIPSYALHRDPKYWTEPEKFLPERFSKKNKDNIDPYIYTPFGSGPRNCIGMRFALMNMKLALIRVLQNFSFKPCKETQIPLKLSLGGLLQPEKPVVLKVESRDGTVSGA

[6] = target: Voltage-gated inwardly rectifying potassium channel KCNH2 (Homo sapiens, UniProt Q12809); experiment: Inhibition of human ERG expressed in CHO cells by high throughput single cell planar patch clamp method; format: cell-based
Sequence of Voltage-gated inwardly rectifying potassium channel KCNH2 (Q12809 whole entry): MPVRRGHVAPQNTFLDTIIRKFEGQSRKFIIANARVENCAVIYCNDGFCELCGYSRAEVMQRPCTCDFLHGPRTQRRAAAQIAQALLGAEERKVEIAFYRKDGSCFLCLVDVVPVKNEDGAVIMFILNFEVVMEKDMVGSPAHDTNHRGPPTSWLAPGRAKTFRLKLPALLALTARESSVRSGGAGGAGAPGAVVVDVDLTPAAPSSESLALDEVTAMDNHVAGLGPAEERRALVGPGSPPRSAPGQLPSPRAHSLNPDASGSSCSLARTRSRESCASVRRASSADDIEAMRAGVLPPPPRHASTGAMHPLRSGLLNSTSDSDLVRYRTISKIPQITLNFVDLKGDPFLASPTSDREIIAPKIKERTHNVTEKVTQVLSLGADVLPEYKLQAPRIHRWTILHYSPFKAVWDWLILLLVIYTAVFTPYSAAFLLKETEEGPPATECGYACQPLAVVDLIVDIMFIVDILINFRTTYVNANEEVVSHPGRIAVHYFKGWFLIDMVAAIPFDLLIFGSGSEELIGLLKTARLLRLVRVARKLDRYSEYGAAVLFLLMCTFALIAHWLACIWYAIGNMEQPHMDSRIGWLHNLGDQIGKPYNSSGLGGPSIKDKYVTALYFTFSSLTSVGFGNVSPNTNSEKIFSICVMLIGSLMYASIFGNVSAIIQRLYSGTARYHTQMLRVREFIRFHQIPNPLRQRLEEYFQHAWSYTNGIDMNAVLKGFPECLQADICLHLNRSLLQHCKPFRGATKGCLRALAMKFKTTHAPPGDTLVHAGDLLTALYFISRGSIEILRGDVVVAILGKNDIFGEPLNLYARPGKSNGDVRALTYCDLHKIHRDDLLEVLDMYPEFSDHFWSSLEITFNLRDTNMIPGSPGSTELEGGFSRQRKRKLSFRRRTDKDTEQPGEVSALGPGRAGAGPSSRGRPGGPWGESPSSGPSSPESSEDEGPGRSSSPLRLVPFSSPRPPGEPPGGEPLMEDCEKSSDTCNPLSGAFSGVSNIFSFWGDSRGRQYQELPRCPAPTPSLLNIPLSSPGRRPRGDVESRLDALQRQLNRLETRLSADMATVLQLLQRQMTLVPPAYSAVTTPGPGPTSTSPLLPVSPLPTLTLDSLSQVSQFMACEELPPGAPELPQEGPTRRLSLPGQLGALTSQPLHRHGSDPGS

CYP1A = target: T1, CYP1A (Homo sapiens, UniProt P04798+P05177); experiment: Inhibition of CYP1A in human liver microsomes by LC-MS/MS analysis; format: ADME, Microsome; in short: as §1
T1 sequence (P04798 whole entry): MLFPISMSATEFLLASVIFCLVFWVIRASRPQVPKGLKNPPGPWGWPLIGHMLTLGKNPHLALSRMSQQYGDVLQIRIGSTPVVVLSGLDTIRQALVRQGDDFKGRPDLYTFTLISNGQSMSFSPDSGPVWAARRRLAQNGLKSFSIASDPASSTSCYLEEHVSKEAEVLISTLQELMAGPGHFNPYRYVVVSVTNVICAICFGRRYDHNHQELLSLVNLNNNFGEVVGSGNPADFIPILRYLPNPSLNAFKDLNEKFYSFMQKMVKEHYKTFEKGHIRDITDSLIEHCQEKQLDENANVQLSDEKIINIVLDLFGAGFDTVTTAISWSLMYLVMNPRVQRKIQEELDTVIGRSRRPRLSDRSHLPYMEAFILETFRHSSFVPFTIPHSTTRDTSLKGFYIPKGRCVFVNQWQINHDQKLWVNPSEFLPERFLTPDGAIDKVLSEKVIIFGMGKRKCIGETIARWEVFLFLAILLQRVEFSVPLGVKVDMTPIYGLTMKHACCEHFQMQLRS
T1 sequence (P05177 whole entry): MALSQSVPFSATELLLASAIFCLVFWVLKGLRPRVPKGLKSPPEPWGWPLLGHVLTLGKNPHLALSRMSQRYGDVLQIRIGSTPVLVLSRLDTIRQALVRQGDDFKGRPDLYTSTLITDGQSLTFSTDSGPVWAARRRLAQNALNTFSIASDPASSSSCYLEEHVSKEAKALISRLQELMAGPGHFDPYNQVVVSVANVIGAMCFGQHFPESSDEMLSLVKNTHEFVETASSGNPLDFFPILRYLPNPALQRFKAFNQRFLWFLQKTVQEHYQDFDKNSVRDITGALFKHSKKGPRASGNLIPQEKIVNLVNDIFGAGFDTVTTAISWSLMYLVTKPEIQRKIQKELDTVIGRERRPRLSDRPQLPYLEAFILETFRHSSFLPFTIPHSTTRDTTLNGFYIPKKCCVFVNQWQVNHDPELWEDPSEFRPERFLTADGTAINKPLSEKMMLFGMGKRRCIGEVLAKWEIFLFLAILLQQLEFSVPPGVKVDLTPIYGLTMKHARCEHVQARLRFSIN

Sequence of Cytochrome P450 2D6 (P10635 whole entry, canonical isoform): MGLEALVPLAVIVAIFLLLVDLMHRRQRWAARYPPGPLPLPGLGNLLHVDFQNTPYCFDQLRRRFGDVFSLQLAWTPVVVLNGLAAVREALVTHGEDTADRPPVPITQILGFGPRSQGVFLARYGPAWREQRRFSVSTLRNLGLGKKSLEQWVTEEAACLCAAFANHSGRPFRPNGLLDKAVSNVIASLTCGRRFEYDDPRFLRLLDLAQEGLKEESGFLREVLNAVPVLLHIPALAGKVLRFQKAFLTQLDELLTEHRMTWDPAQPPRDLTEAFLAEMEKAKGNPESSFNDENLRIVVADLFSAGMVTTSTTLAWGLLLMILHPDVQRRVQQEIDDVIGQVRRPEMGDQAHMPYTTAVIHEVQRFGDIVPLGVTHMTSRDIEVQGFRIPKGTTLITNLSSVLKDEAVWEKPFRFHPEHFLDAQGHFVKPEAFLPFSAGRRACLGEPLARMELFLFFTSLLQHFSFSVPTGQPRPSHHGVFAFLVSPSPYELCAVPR

Row | SMILES | pIC50 (Cytochrome P450 2D6) | half-life at 3 µM [1] | half-life at 3 µM [2] | pIC50 [3] | pIC50 [4] | pIC50 [5] | pIC50 (Cytochrome P450 2C19) | pIC50 (Cytochrome P450 2C9) | pIC50 (Cytochrome P450 3A4) | pIC50 [6] | pIC50 (CYP1A)
1 | CN1C[C@@H]2CCCC[C@]2(c2ccc3ccccc3c2)C1 | 6.25 | 46 min | 18 min | 6.51 | 8.16 | 6.14 | – | – | – | – | –
2 | COc1cccc([C@]23CCC[C@H]2CN(C)C3)c1 (racemic) | – | – | – | < 5.00 | 6.16 | < 5.00 | – | – | – | – | –
3 | Clc1ccc([C@@]23CCC[C@@H]2CNC3)cc1Cl | 5.16 | 262 min | 91 min | 6.91 | 7.31 | 6.97 | 4.92 | < 4.60 | < 5.30 | 5.28 | 4.73
4 | CCN1C[C@H]2CCCC[C@@]2(c2ccc(Cl)c(Cl)c2)C1 | 6.60 | 68 min | 52 min | 7.60 | 7.34 | 7.57 | 4.75 | < 5.30 | < 5.30 | 5.33 | < 4.60
5 | CN1C[C@@H]2CCCC[C@]2(c2ccc(Cl)c(Cl)c2)C1 | 5.10 | 62 min | 35 min | 7.85 | 6.97 | 6.85 | < 4.60 | < 4.60 | 5.28 | 5.63 | 5.52
6 | Clc1ccc([C@]23CCC[C@H]2CNC3)cc1Cl (single isomer, unassigned) | 5.61 | 22 min | 56 min | 6.85 | 6.30 | 6.68 | 5.72 | 5.40 | 5.04 | 5.19 | 6.28
7 | Clc1ccc([C@@]23CCCC[C@@H]2CNC3)cc1Cl | 5.10 | > 300 min | > 300 min | 7.08 | 7.04 | 6.69 | < 4.60 | < 4.60 | 4.89 | 5.44 | 5.21
8 | CN1C[C@@H]2CCCC[C@]2(c2ccccc2)C1 (racemic) | – | – | – | 5.80 | 6.14 | 6.25 | – | – | – | – | –
9 | CN1C[C@@H]2CCCC[C@]2(Cc2ccc(Cl)c(Cl)c2)C1 (stereo in doubt) | – | – | – | 6.31 | 6.47 | 5.35 | – | – | – | – | –
10 | Clc1ccc([C@]23CCCC[C@@H]2CNC3)cc1Cl (racemic; 19b) | – | – | – | 6.34 | 5.72 | 5.67 | – | – | – | – | –
11 | CN1C[C@@H]2CCC[C@]2(c2ccc(Cl)c(Cl)c2)C1 (single isomer, unassigned) | 5.36 | 28 min | 27 min | 7.32 | 7.08 | 7.02 | 5.65 | 5.01 | 4.90 | – | 5.83
12 | c1ccc2cc([C@@]34CCC[C@@H]3CNC4)ccc2c1 | 4.97 | 28 min | 56 min | 7.52 | 6.92 | 7.22 | 5.14 | 4.84 | 4.97 | – | 6.15
13 | CN1C[C@@H]2CCC[C@]2(c2cc(Cl)cc(Cl)c2)C1 (racemic) | – | – | – | 5.01 | 6.48 | 5.37 | – | – | – | – | –
14 | CN1C[C@H]2CCCC[C@@]2(c2cccc3ccccc23)C1 | – | – | – | 5.61 | 7.48 | 6.69 | – | – | – | – | –
15 | COc1cccc([C@]23CCCC[C@H]2CN(C)C3)c1 (racemic) | – | – | – | 5.47 | 6.83 | 5.61 | – | – | – | – | –
16 | COc1ccc([C@]23CCC[C@H]2CN(C)C3)cc1 (racemic) | – | – | – | < 5.00 | 8.35 | < 5.00 | – | – | – | – | –
17 | CN1C[C@@H]2CCC[C@]2(c2ccc(F)c(F)c2)C1 (racemic) | – | – | – | 5.55 | 5.96 | 5.19 | – | – | – | – | –
18 | Clc1ccc(C[C@@]23CCCC[C@@H]2CNC3)cc1Cl | > 7.30 | > 300 min | > 300 min | 6.80 | 7.31 | 5.53 | – | – | – | – | –

Row | SMILES | pIC50 (Cytochrome P450 2D6) | half-life at 3 µM [1] | half-life at 3 µM [2] | pIC50 [3] | pIC50 [4] | pIC50 [5] | pIC50 (Cytochrome P450 2C19) | pIC50 (Cytochrome P450 2C9) | pIC50 (Cytochrome P450 3A4) | pIC50 [6] | pIC50 (CYP1A)
19 | CN1C[C@@H]2CCC[C@]2(c2ccc(Cl)c(Cl)c2)C1 (racemic) | – | – | – | 7.17 | 8.05 | 7.62 | – | – | – | – | –
20 | CN1C[C@@H]2CCCC[C@]2(c2ccc(Cl)cc2Cl)C1 (racemic) | – | – | – | 5.89 | 6.46 | 6.04 | – | – | – | – | –
21 | COc1ccc([C@]23CCCC[C@H]2CN(C)C3)cc1OC (racemic) | – | – | – | 5.01 | 7.46 | 5.23 | – | – | – | – | –
22 | Clc1ccc([C@]23CCCC[C@H]2CNC3)cc1Cl (racemic) | – | – | – | 6.69 | 6.94 | 6.95 | – | – | – | – | –
23 | COc1ccc([C@]23CCCC[C@H]2CN(C)C3)cc1 (racemic) | – | – | – | 6.00 | 6.89 | 4.85 | – | – | – | – | –
24 | CN1C[C@@H]2CCCC[C@]2(c2cccc3ccccc23)C1 (racemic) | – | – | – | 5.88 | 6.79 | 6.38 | – | – | – | – | –
25 | CN1C[C@@H]2CCCC[C@]2(c2ccc3ccccc3c2)C1 (racemic) | – | – | – | 7.69 | 8.32 | 6.27 | – | – | – | – | –
26 | CN1C[C@@H]2CCCC[C@]2(c2cccc3ccccc23)C1 | – | – | – | 5.48 | 6.01 | < 5.00 | – | – | – | – | –
27 | CN1C[C@H]2CCCC[C@@]2(Cc2ccc(Cl)c(Cl)c2)C1 (stereo in doubt) | > 7.30 | 121 min | 25 min | 6.32 | 8.26 | 5.42 | – | – | – | – | –
28 | CN1C[C@H]2CCC[C@@]2(c2ccc3ccccc3c2)C1 | 4.89 | 19 min | 18 min | 7.54 | 7.84 | 6.72 | – | – | – | – | –
29 | Clc1ccc([C@]23CCCC[C@@H]2CNC3)cc1Cl (racemic; 19a) | – | – | – | 5.99 | 5.74 | 5.22 | – | – | – | – | –
30 | CN1C[C@@H]2CCCC[C@]2(c2ccc(F)c(F)c2)C1 (racemic) | – | – | – | 6.38 | 5.91 | 5.63 | – | – | – | – | –
31 | CN1C[C@H]2CCCC[C@@]2(c2ccc3ccccc3c2)C1 | 4.87 | 17 min | 7 min | 7.21 | 7.90 | 6.27 | – | – | – | – | –
32 | Clc1ccc(C[C@]23CCCC[C@H]2CNC3)cc1Cl | – | – | – | 6.30 | 6.18 | 5.27 | – | – | – | – | –
33 | c1ccc2cc([C@]34CCC[C@H]3CNC4)ccc2c1 | 5.03 | 25 min | 26 min | 7.47 | 7.87 | 7.85 | < 4.60 | < 4.60 | 5.58 | – | 5.38
34 | CN1C[C@@H]2CCC[C@]2(c2ccc3ccccc3c2)C1 (racemic) | – | – | – | 7.00 | 8.45 | 6.33 | – | – | – | – | –
35 | CN1C[C@@H]2CCC[C@]2(c2ccc3ccccc3c2)C1 | 5.58 | 36 min | 18 min | 6.74 | 8.64 | 6.68 | – | – | – | – | –
